Assay outcomes as filed in PubChem.
Efflux pump mplx = blocks antifungal efflux pumps in multiplex yeast assay | S. cerevisiae Candida pump triplex, Nile Red efflux | inhibition, % at 10 µM | 330,000 tested, 0.44% active | AID 485275;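 active = plate passing quality check with inhibition over a set limit, or well fluorescence over plate mean plus 4 SD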;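 note: Nile Red retained in pooled yeast measured as flow cytometry median fluorescence; higher means more Nile Red kept so more efflux inhibition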
Arrestin-AP2 inh = inhibitors of human beta-arrestin and AP2 interaction; FITC-arrestin peptide / GST-AP2 beads, flow cytometry; AP2 beta2 appendage carries R879A mutation; inhibition, % at 10 µM; 340,000 tested, 0.31% active;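 active = inhibition above a set limit, near 3 SD of compounds lacking own fluorescence, cut at about 54% in these data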
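Material – AP2 appendage R879A on GSH beads · Buffer or medium – PBS with 0.05% Tween 20 and 0.1% BSA · Probe or stimulus – fluorescein-tagged arrestin peptide at 50 nM final · Incubation – compound with beads 12 min RT, then probe 1 h RT · Detection – high-throughput flow cytometry of beads, ex 488, em 535 nm · Evaluation – percent response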
Pemphigus Ab inh = blocks pemphigus antibody binding to human desmoglein-3; 310,000 tested, 0.48% active; DSG3-coupled beads, scFv-anti-DSG3-GFP binding, flow cytometry; stronger effect = lower value; binding (percent of control), % at 10 µM; P32926; AID 588358;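 active = binding more than 3 SD below its plate's average and above zero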;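 note: hits lower antibody fragment binding to DSG3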
Target sequence (P32926 whole entry, looked up, the tested form may be a part): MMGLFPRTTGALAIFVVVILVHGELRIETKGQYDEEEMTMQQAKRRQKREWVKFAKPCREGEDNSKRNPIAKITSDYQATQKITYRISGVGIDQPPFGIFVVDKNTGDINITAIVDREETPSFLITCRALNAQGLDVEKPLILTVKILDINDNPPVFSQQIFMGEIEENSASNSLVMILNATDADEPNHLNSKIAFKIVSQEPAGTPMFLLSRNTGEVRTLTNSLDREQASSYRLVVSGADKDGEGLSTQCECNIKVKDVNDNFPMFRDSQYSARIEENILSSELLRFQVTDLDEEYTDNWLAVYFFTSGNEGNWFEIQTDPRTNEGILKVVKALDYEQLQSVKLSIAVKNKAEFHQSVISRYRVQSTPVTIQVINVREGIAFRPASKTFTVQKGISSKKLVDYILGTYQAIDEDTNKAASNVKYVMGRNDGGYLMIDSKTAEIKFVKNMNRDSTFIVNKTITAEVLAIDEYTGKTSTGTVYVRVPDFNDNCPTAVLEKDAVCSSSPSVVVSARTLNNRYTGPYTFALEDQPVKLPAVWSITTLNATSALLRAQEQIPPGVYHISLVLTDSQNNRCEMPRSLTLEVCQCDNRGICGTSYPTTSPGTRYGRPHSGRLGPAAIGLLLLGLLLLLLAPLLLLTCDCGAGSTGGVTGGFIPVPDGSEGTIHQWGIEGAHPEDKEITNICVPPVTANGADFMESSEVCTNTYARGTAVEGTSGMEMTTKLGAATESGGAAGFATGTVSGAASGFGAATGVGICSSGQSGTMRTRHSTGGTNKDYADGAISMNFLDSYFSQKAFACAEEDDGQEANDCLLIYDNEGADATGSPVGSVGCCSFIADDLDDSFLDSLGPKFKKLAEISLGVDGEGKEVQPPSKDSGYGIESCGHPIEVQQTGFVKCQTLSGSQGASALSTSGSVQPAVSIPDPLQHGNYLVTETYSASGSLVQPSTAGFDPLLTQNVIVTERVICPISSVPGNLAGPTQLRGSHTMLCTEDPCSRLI
Neddylation inh = blocks human cullin neddylation; P61081+Q13564; TR-FRET cullin neddylation, biochemical; inhibition, % at 25 µM; 360,000 tested, 0.58% active; AID 651699; in the data active = inhibition above about 36%
Cmpd fluor yeast = compound fluorescence in yeast efflux pump counter-screen; fluorescence ratio to DMSO, % at 10 µM; 1,700 tested, 4% active; AID 588517; shares compounds with Efflux pump mplx; S. cerevisiae AD/pABC3, flow cytometry;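 active = fluorescence ratio to DMSO above its plate's cutoff, the plate mean ratio plus 5 SD, cut at about 210% in these data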;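 note: unstained yeast with no Nile Red so the signal is compound autofluorescence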
CaMdr1 efflux inh = Candida Mdr1 efflux pump inhibition | shares compounds with Efflux pump mplx | S. cerevisiae AD/CaMDR1, Nile Red efflux, flow cytometry | inhibition, % at 10 µM | 1,700 tested, 1% active; in the data active = inhibition above about 26%;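 note: higher means more Nile Red retained so more efflux inhibition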
Cdr2 pump inh = Candida Cdr2 efflux pump inhibition. shares compounds with Efflux pump mplx. S. cerevisiae AD/CaCDR2, Nile Red retention, flow cytometry. Nile Red retention ratio vs DMSO, % at 10 µM. 1,700 tested, 4% active. AID 588520; in the data active = Nile Red retention ratio vs DMSO above about 190%;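 note: higher ratio means more blocking of Cdr2 efflux of the dye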
CaCdr1 efflux inh = blocks the Candida albicans Cdr1 efflux pump in yeast; shares compounds with Efflux pump mplx; S. cerevisiae AD/CaCDR1, Nile Red efflux, flow cytometry; inhibition, % at 10 µM; 1,700 tested, 1% active;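 active = inhibition above the screen-wide mean plus twice its standard deviation, cut at about 32% in these data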
Hits are given with their value; - = inactive; . = no result shown; + = active, no number. Shown are actives, neighbours in structure and some others; about 1.7% of the full set was active somewhere.

SMILES	Efflux pump mplx	Arrestin-AP2 inh	Pemphigus Ab inh	Neddylation inh	Cmpd fluor yeast	CaMdr1 efflux inh	Cdr2 pump inh	CaCdr1 efflux inh
CC(C)Sc1cc(N2CCOCC2)nc(-c2ccc(Cl)cc2)n1	-	-	-	-	-	-	-	-
Cc1ccc(CNC(=O)CCNS(=O)(=O)c2ccc3c(c2)c(=O)n(C)c(=O)n3C)cc1	-	-	-	-	.	.	.	.
COc1ccc(CNC(=O)C2CCC(CNC(=O)[C@@H]3Cc4ccccc4CN3)CC2)cc1 (some centres undefined)	-	-	-	-	.	.	.	.
Cc1cc(CN(C)C(=O)C2CCC(=O)N(CCc3cccc(F)c3)C2)on1 (centres undefined)	-	-	-	-	.	.	.	.
Cc1ccc(CN(Cc2cccnc2)C(=O)CN2C(=O)COc3ccccc32)o1	5.9	-	-	-	-	-	-	-
O=C(CN1C(=O)CCC1=O)Nc1nc(-c2ccc(Oc3ccccc3)cc2)cs1	-	-	-	-	.	.	.	.
COc1ccc(S(=O)(=O)N/N=C(/C)c2ccncc2)cc1	5.7	-	-	-	-	-	-	-
O=c1c2ccccc2sn1-c1ccc(S(=O)(=O)N2CCCCC2)cc1	-	-	-	-	.	.	.	.
Cc1nc2ccccc2n2c(O)c(CC(=O)O)cc12	0.5	-	-	-	-	-	-	-
O=C(CSc1nc2ccccc2c(=O)n1-c1ccc(F)cc1F)Nc1ccc(N2CCOCC2)cc1	18.9	-	-	-	-	-	-	-
CN(C)c1ccc(/C=C2\SC(=S)N(Nc3ncc(C(F)(F)F)cc3Cl)C2=O)cc1	1.2	-	.	-	+	-	237	-
CN(C)c1ccc(/C=C2/C=C(c3ccc4c(c3)CCCC4)OC2=O)cc1	0.8	-	-	-	-	-	-	-
COC(=O)c1ccc(N)c(N=CC2=C(O)CC(C)(C)CC2=O)c1	1.7	-	-	.	-	-	-	-
COc1ccc(CCn2c(=N)c(C(=O)NCc3ccco3)cc3c(=O)n4ccccc4nc32)cc1	1.3	-	-	-	-	-	-	-
COc1ccc(S(=O)(=O)N(C)C[C@H]2Oc3c(NC(=O)Nc4ccc(C(F)(F)F)cc4)cccc3C(=O)N([C@H](C)CO)C[C@@H]2C)cc1	34	-	-	-	-	-	-	-
COc1cc2c(cc1NC(=O)CCC(=O)O)oc1ccccc12	-	-	-	-	.	.	.	.
CN(C)c1ccc(/C=C/C(=O)c2c(O)c3ccccc3oc2=O)cc1	1.4	-	-	-	-	-	223	-
Cc1ccc(NC(=O)Cn2nnc(C(=O)NCc3cccs3)c2N)cc1Cl	-	-	-	-	.	.	.	.
COC(=O)[C@]12CCCCC=C1N(Cc1ccccc1)C(=O)[C@H](CC(=O)NCC13CC4CC(CC(C4)C1)C3)C2	.	.	.	-	.	.	.	.
Cc1cccc(NC(=O)c2nc[nH]c2C(=O)N[C@H](C)c2ccccc2)c1	0.9	-	-	-	-	-	-	-
CC(NC(=O)c1ccncc1)c1ccc(Br)cc1 (centres undefined)	-	-	-	-	.	.	.	.
CCC(C)C(=O)Nc1nnc(CCc2ccccc2)s1 (centres undefined)	1.2	-	-	-	-	-	-	-
O=c1c2ccccc2nc2c3ccccc3c(NCCO)nn12	-	-	-	.	.	.	.	.
O=C(NC1CC2CCCC(C1)N2C(=O)NCc1ccccc1)C1CC1 (centres undefined)	-	-	-	-	.	.	.	.
Cc1cc(N)n(-c2cc(C)c3ccccc3n2)n1	-	-	-	-	.	.	.	.
SMILES	Efflux pump mplx	Arrestin-AP2 inh	Pemphigus Ab inh	Neddylation inh	Cmpd fluor yeast	CaMdr1 efflux inh	Cdr2 pump inh	CaCdr1 efflux inh
O=C(CN1C(=O)C2CC=CCC2C1=O)Nc1ccc(S(=O)(=O)N2CCOCC2)cc1 (centres undefined)	-	-	-	-	.	.	.	.
CCN1CCN(CC(=O)Nc2cc(C(F)(F)F)ccc2OCCOC)CC1	1.3	-	-	-	-	-	-	-
COc1ccc(CNC(=O)Cn2nnc3ccccc3c2=O)cc1	-	-	-	-	.	.	.	.
COc1ccc(Cn2nnc3c(=O)[nH]c(C4CCN(S(=O)(=O)c5ccc(C)cc5)CC4)nc32)cc1	-	-	.	-	-	-	-	-
CC(CCc1ccccc1)NC(=O)c1ccc(NC(=O)c2cccc(Br)c2)cc1 (centres undefined)	6.5	-	-	-	-	-	-	-
Cc1cc(CNC[C@H]2O[C@@H](n3ccc(N)nc3=O)[C@H](O)[C@@H]2O)no1	.	.	.	-	.	.	.	.
Cc1ccc(S(=O)(=O)N2CCN(C(=O)c3cc4c(s3)CCCC4)CC2)c(C)c1	-	-	.	-	.	.	.	.
O=C(c1ccc(OC2CCN(Cc3ccccn3)CC2)cc1)N1CCC[C@H]1CO	-	-	-	-	.	.	.	.
COc1ccc(OC)c(Nc2nc3nonc3nc2N2CCCCC2)c1	6.7	-	-	-	-	-	-	-
CN1CCc2nc(NC(=O)COc3ccc4ccccc4c3)sc2C1	-	-	-	-	.	.	.	.
CC(CNC(=O)c1ccc(C(C)(C)C)cc1)CN(C)C (centres undefined)	2.0	-	-	-	-	-	-	-
COc1ccc(-c2nnc3ccc(SCC(=O)N4CCCC4)nn23)cc1	-	-	-	-	.	.	.	.
c1csc(-c2nc3c4ccccc4c4ccccc4c3[nH]2)c1	0.4	-	-	.	-	-	-	-
CCOCc1nnc(NC(=O)COc2ccc3c(c2)OCO3)s1	1.7	-	-	-	-	-	-	-
CCC(=O)Nc1c(C#N)c2nc3ccccc3nc2n1-c1ccccc1C	-	-	-	.	.	.	.	.
Cc1ccc(CNC(=O)c2cc(-c3ccccc3)nn2CC2CC(c3cccnc3)=NO2)cc1 (centres undefined)	0.8	-	-	-	-	-	-	-
CCOC(=O)N1CCN(Cc2nnc(-c3cccc(Br)c3)o2)CC1	-	-	-	-	.	.	.	.
O=C(COc1ccccc1)Nc1nnc(COc2ccccc2)s1	-	-	-	-	-	-	-	-
COc1ccc(S(=O)(=O)N2CCC(C(=O)N3CCCCC3)CC2)cc1OC	-	-	-	-	.	.	.	.
C=CCn1c(=S)[nH]c2sccc2c1=O	0.8	-	-	-	-	-	-	-
